In article PMC5693369 (Nature chemical biology, 2017):

How the values were obtained:
PI3KCG = PI3KCG (Homo sapiens, UniProt P48736); test: Kinase profiling, PI3KCG; assay type: binding; settings: both kinase profiling formats
How it was run: (§1)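 Test compound screened at 1 μM against 414 kinases (LanthaScreen Eu binding, Adapta or Z-LYTE), scored as percent probe displacement or residual activity versus DMSO (0.5%). Also screened at 10 μM against 395 kinases by KINOMEscan active-site competitive binding, scored as percent displacement of a catalytic-site probe versus DMSO (0.5%).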

NF-κB = test: TF-seq pathway reporter assay in BMDMs, NF-κB; assay type: cell-based, mouse; settings: all stimuli tested
How it was run: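 Bone-marrow macrophages grown in DMEM with 30% FBS and 10% L929-conditioned medium, transduced on day 4 with a pooled lentiviral sequencing-based reporter library, then frozen and thawed. Cells plated at 100,000/well and pretreated 24 h at 37 °C with test compound (0.1 or 5 μM) or DMSO (0.5%). Stimulated up to 3 h with a ten-ligand panel or Sendai virus (MOI 10). Reporter transcripts counted as unique tagged molecules by sequencing.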

[1] = target: human cyclin C–CDK8 complex (Homo sapiens, UniProt P49336); test: Cyclin C-CDK8 LanthaScreen binding assay; settings: read-out: binding to cyclin C–CDK8, half-maximal inhibitory concentration (IC50)
How it was run: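 Human cyclin C–CDK8 complex in a LanthaScreen binding format. Binding expressed as percent displacement of a dye-labelled probe from the CDK8 kinase domain.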

[2] = tested on: mouse bone-marrow-derived macrophages (BMDMs); test: IL-10 production in activated BMDMs; assay type: cell-based; settings: BMDMs activated with zymosan A or R848
How it was run: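 Bone-marrow macrophages from C57BL/6 mice, treated 24 h with test compound or DMSO (0.5%), then stimulated 18 h with R848 (2 μg/mL) or zymosan A (4 μg/mL). IL-10 measured in culture medium.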

[3] = target: recombinant cyclin C–CDK19 (Homo sapiens, UniProt Q9BWU1); test: CDK19 radiometric filter-binding kinase activity assay; assay type: biochemical; settings: read-out: inhibition of kinase activity of cyclin C–CDK19, IC50
How it was run: (§2)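 Purified recombinant cyclin C–CDK8 or cyclin C–CDK19 incubated with a dilution series of test compound. Activity measured by radiometric filter binding as [γ-32P] transfer from ATP to recombinant RBER-IRStide substrate, relative to DMSO (1%) control. IC50 estimated by 4-parameter nonlinear regression.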

PI3KC2A = PI3KC2A (Homo sapiens, UniProt O00443); test: Kinase profiling, PI3KC2A; assay type: binding; settings: both kinase profiling formats
How it was run: as §1

STAT1 = STAT1 phosphorylation in IFNγ-stimulated BMDCs; assay type: cell-based, mouse; settings: BMDCs pre-incubated with compound
How it was run: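 BMDCs pre-incubated with test compound, then stimulated with recombinant murine IFNγ. Cells lysed in Tris pH 7.4 buffer with phosphatase and protease inhibitors, 1% Triton X-100 and 0.2% SDS; lysate clarified at 14,000 × g. 10–20 μg protein run on SDS–PAGE and blotted to PVDF. Probed for total STAT1 and p-STAT1 Tyr701 (1/1,000), β-actin; chemiluminescent detection.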

[4] = tested on: human, monocyte-derived DCs; test: IL-10 production in R848-stimulated human DCs; assay type: cell-based; settings: human DCs from two independent donors, R848 stimulation
How it was run: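 CD14+ monocytes enriched from healthy-donor buffy coats and cultured to DCs. On day 7, cells scraped and plated at 30,000/well, treated with a concentration series of test compound or DMSO (0.5%), then stimulated 18 h with R848 (2 μg/mL). Medium stored at −80 °C before IL-10 detection. n = 3 biological replicates per donor; two independent experiments.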

STAT1–STAT2 = test: TF-seq pathway reporter assay in BMDMs, STAT1–STAT2; assay type: cell-based, mouse; settings: ~2 h after stimulation
[5] = target: T1, recombinant cyclin C–CDK8 (Homo sapiens, UniProt P49336); test: CDK8 radiometric filter-binding kinase activity assay; assay type: biochemical; settings: read-out: inhibition of kinase activity of cyclin C–CDK8, IC50
How it was run: as §2

[6] = tested on: bone-marrow-derived dendritic cells (BMDCs); test: IL-10 release, cytokines and viability in zymosan A-stimulated BMDCs; assay type: cell-based, mouse
[7] = tested on: bone-marrow-derived dendritic cells (BMDCs); test: Cytokine production in R848-stimulated BMDCs; assay type: cell-based, mouse; settings: for IL-10 upregulation in Ccnc Δ/Δ BMDCs: BMDCs lacking cyclin C; for IL-10 upregulation in Ccnc Δ/Δ BMDCs / IL-10 upregulation in Ccnc f/f BMDCs: R848; for IL-10 production: BMDCs, R848 stimulation; for IL-10 upregulation in Ccnc f/f BMDCs: control BMDCs
How it was run: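 BMDCs from C57BL/6 bone marrow, pretreated 24 h with test compound or DMSO (0.5%), then given R848 (2 μg/mL) or zymosan A (4 μg/mL) for 18 h; some sets co-treated with T-5224 (100 μM). Cyclin C-deleted cells came from Ccnc f/f × Mx1-Cre mice given poly(I:C) 2.5 μg g−1 i.p. every other day for 3 d, with bone marrow taken 10 d later and deletion confirmed by PCR. Clarified medium assayed by cytometric bead array. n = 3–4 biological replicates; EC50 by 4-parameter regression.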

Il10 mRNA = Il10 mRNA levels after R848 stimulation; assay type: cell-based, mouse; settings: pretreatment, then R848 / microbial stimulation
c-Jun = c-Jun phosphorylation in R848-activated BMDCs; assay type: cell-based, mouse; settings: dCA pretreatment (100 nM; 18 h)
How it was run: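 BMDCs pretreated with test compound, then activated with R848 for a time course. Lysates (10–20 μg protein) separated by SDS–PAGE, transferred to PVDF and immunoblotted for phospho-c-Jun Ser243 (1/1000) with chemiluminescent detection. Two independent experiments.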

[8] = target: T1, recombinant cyclin C–CDK8; test: CDK8–c-Jun in vitro kinase reaction; assay type: biochemical; settings: in vitro kinase reaction with recombinant c-Jun
How it was run: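 60 ng recombinant cyclin C–CDK8 and 60 ng recombinant human c-Jun pre-incubated 15 min with a dilution series of test compound. Reaction started with 20 μM ATP and run 30 min at 30 °C in 60 mM HEPES pH 7.5, 3 mM MgCl2, 3 mM MnCl2, 1.2 mM DTT, then EDTA-quenched. Read by SDS–PAGE and immunoblot for phospho-c-Jun Ser243; two independent experiments.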

T1 sequence (P49336 whole entry): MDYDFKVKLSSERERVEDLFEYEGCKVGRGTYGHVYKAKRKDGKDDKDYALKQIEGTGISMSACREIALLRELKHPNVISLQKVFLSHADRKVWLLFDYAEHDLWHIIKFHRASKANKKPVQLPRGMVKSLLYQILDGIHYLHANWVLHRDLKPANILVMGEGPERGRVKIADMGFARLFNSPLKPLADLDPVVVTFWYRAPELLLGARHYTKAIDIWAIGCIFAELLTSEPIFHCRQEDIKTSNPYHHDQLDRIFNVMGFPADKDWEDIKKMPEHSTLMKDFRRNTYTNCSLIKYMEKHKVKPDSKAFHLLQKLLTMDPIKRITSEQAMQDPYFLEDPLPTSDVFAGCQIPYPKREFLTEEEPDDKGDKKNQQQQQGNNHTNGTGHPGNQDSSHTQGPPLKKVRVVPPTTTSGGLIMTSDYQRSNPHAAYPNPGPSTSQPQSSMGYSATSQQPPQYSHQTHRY
T1 sequence (P24863 whole entry partner): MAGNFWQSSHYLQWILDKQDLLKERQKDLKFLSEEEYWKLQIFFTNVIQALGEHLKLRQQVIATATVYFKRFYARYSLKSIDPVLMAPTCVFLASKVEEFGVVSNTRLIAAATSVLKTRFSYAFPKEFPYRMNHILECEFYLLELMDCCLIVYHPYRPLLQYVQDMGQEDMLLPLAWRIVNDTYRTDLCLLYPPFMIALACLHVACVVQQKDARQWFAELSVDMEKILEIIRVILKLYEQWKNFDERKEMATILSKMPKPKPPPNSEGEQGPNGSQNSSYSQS
Sequence of recombinant cyclin C–CDK19 (Q9BWU1 whole entry): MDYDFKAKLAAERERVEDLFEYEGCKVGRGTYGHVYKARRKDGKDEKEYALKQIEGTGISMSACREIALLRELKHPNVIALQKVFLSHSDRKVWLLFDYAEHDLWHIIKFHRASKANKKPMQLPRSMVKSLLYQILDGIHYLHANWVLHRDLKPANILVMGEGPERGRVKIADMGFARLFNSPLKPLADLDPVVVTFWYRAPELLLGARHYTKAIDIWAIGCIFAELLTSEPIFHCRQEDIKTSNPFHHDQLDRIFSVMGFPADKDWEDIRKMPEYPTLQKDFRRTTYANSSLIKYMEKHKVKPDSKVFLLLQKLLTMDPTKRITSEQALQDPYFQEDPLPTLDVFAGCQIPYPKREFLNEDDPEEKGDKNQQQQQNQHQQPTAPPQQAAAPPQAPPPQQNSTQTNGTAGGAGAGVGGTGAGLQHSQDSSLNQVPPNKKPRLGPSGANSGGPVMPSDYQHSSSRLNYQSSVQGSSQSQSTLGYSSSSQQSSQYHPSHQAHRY
Sequence of recombinant cyclin C–CDK19 (P24863 whole entry partner): as the sequence (P24863 whole entry partner) above
Sequence of human cyclin C–CDK8 complex (P49336 whole entry, the tested form may be a part): as the sequence (P49336 whole entry) above
Sequence of human cyclin C–CDK8 complex (P24863 whole entry partner, the tested form may be a part): as the sequence (P24863 whole entry partner) above
Sequence of PI3KCG (P48736 whole entry): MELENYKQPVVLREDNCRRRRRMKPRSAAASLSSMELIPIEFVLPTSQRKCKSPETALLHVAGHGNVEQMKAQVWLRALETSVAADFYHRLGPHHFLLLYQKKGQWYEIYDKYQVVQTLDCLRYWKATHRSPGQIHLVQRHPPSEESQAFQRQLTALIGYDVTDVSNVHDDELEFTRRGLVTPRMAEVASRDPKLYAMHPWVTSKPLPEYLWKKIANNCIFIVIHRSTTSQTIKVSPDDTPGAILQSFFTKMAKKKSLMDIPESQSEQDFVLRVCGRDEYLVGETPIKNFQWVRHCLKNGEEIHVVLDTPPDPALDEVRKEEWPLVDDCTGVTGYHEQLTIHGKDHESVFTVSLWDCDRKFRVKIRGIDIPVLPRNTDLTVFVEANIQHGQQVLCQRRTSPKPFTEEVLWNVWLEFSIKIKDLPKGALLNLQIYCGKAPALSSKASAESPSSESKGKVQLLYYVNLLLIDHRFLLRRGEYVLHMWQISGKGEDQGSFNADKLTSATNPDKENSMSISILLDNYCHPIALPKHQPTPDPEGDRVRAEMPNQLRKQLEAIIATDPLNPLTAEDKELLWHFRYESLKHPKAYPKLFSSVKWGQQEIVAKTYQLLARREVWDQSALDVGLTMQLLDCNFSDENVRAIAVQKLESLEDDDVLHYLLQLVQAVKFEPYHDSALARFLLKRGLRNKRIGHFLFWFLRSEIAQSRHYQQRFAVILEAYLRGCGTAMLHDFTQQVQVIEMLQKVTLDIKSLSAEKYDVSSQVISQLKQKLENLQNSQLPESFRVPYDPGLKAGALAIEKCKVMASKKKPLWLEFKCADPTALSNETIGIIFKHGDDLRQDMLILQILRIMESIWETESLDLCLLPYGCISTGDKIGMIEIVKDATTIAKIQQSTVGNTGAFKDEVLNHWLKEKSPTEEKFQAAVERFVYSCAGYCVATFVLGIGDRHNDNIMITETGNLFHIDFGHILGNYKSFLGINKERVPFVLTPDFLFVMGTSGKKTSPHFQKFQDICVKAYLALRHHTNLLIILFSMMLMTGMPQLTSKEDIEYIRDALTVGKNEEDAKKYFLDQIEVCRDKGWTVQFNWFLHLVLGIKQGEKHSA
Sequence of PI3KC2A (O00443 whole entry): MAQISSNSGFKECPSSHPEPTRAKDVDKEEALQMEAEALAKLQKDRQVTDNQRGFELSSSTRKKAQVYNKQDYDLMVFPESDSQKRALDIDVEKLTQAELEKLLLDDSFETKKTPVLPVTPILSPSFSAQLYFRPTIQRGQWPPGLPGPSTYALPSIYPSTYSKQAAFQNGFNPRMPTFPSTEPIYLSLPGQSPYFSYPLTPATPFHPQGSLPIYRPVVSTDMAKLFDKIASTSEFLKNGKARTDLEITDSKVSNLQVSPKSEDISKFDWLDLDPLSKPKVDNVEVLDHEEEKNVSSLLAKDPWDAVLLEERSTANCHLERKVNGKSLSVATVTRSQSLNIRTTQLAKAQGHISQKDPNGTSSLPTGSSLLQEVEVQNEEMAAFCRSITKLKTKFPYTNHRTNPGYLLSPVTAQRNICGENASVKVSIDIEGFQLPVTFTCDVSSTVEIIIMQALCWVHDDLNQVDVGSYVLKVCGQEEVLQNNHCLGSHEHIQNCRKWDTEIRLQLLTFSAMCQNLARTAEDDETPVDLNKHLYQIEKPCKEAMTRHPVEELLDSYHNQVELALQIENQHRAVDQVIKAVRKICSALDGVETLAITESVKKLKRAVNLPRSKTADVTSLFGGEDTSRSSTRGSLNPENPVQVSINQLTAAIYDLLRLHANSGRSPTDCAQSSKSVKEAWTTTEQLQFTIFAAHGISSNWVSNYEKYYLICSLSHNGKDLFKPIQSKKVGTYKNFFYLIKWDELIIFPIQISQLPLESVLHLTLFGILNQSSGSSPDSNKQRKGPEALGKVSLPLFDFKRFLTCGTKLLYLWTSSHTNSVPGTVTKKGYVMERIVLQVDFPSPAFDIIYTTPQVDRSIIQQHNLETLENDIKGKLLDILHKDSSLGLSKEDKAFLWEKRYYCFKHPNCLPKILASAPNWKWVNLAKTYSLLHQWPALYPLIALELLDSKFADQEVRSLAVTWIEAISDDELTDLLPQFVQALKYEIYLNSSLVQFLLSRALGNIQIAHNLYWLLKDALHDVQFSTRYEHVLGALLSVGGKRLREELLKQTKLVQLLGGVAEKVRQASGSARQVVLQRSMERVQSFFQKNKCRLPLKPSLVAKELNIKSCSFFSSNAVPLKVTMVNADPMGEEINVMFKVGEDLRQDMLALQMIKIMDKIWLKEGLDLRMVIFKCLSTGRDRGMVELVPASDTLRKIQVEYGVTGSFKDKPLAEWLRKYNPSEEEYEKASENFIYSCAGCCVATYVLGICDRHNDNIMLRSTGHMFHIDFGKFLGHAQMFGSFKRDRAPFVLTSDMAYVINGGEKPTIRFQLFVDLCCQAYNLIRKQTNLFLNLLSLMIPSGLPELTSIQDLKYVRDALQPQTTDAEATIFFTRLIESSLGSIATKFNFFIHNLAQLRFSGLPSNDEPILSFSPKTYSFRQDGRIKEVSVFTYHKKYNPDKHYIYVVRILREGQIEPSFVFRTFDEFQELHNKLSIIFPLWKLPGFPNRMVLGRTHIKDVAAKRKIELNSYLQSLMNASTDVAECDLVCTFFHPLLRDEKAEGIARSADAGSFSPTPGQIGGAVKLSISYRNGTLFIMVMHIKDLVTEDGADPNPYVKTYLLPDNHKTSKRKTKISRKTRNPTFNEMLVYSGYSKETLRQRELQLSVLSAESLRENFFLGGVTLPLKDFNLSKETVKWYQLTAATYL

Compound	NF-κB reporter activation (NF-κB)	IL-10 production [4]	STAT1–STAT2 reporter activity (STAT1–STAT2)	IL-10 upregulation in Ccnc Δ/Δ BMDCs [7]	IL-10 production [7]	IL-10 upregulation in Ccnc f/f BMDCs [7]	Il10 mRNA levels (Il10 mRNA)	other results
CC1CCc2nc(N)c(C#N)c(-c3cccnc3)c2C1 (stereo not drawn) [BRD6989]	suppressed NF-κB activation	upregulated IL-10	suppressed induction of STAT1–STAT2 activity	failed to upregulate IL-10	greater fold-increase in IL-10 production	remained intact	sustained increase beginning at 4 h and extending to 24 h	kinase profiling hit, PI3KCG (PI3KCG): secondary targets; IC50 [1]: ~200 nM; IL-10 production [2]: increased IL-10 production; IC50 [3]: > 30 µM; kinase profiling hit, PI3KC2A (PI3KC2A): secondary targets; IFNγ-induced phosphorylation of STAT1 at Ser727 (STAT1): inhibited; JAK-mediated phosphorylation of STAT1 Tyr701 (STAT1): did not affect; IC50 [5]: ~500 nM; cell viability ([6]; 48 h pretreatment, zymosan A 18 h): modestly reducing cell viability; production of IL-1β ([6]; zymosan A): largely unchanged; production of IL-12p40 ([6]; zymosan A): largely unchanged; production of TNFα ([6]; zymosan A): largely unchanged; zymosan A–induced release of IL-6 ([6]; zymosan A): suppressed
Cn1ncc2cc(-c3cnc(N)c(Cl)c3N3CCC4(CCNC4=O)CC3)ccc21 [CCT251921]	–	recapitulated the IL-10 potentiating activity of BRD6989	–	–	recapitulated the IL-10 potentiating activity of BRD6989	–	–	–
COc1ccc(N(C(=O)Nc2c(C)cccc2C)c2cc(Nc3ccc(N4CCN(C)CC4)cc3)ncn2)c(OC)c1 [HG-9-91-01, reference compound]	–	–	–	–	–	–	elevated Il10 mRNA during the first 2 h	–
CN(C)C/C=C/C(=O)Nc1ccc(C(=O)Nc2cccc(Nc3ncc(Cl)c(-c4c[nH]c5ccccc45)n3)c2)cc1 [THZ-1]	–	–	–	–	not enhanced	–	–	–
CN(C)[C@H]1C[C@@]23CC[C@@]4(O2)C(=CC[C@]2(C)C(c5ccc6ccncc6c5)=CC[C@H]24)C=C3[C@@H](O)[C@@H]1O [dCA, Δ^16-cortistatin A]	suppressed NF-κB activation	recapitulated the IL-10 potentiating activity of BRD6989	suppressed induction of STAT1–STAT2 activity	failed to upregulate IL-10	recapitulated the IL-10 potentiating activity of BRD6989	remained intact	–	activating phosphorylation of c-Jun on Ser63 (c-Jun): only moderately delayed; phosphorylation of c-Jun Ser243 (c-Jun): dramatically reduced phosphorylation; c-Jun Ser243 phosphorylation by recombinant cyclin C–CDK8 [8]: concentration-dependent suppression
